Laboratory results as given in ChEMBL document CHEMBL4229399, “Discovery and optimization of aspartate aminotransferase 1 inhibitors to target redox balance in pancreatic ductal adenocarcinoma” (Bioorg Med Chem Lett, 2018).
The source made the active and inactive calls. The calls are words filed in the database; no cut-off is given here.

Target: T1, Aspartate aminotransferase, cytoplasmic (Homo sapiens, UniProt P17174)
Experiment: Inhibition of GOT1 (unknown origin) using aspartate and alpha-ketoglutarate as substrate after 20 mins by GLOX enzyme-coupled fluorescence assay
Conditions: not given
In short: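 GOT1 (~1 nM, set per purification for a 20 min linear reaction) with aspartate 4 mM and alpha-ketoglutarate 0.5 mM (KM levels). Glutamate is turned over by GLOX (80 nM), and the H2O2 drives HRP (0.05 U/mL) oxidation of Amplex Red (15 µg/mL). Buffer: 100 mM HEPES, 100 mM KCl. Run 20 min at 37 °C; resorufin fluorescence read at 530/550 nm.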

T1 sequence (P17174 whole entry): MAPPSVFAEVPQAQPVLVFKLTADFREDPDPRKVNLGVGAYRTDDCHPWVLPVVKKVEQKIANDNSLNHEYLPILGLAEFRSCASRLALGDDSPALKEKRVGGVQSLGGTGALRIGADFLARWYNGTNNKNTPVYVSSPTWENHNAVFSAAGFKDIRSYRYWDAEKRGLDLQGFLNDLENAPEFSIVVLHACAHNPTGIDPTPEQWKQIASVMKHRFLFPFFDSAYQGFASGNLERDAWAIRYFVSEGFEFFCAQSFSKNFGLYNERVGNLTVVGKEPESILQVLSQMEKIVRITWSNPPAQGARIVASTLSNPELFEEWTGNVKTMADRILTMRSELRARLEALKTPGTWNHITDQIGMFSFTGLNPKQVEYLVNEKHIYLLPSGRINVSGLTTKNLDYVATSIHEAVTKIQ

inhibition, active:
O=C(Nc1ccccc1)N1CCN(c2cccc3[nH]ccc23)CC1

System: not listed separately
Experiment: Half life in CD-1 mouse at 20 mg/kg administered via oral gavage by LC-MS/MS analysis
Assay type: ADME, organism-based
Conditions: in vivo
In short: (§1)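 Female CD1 mice, 9 weeks old, oral gavage at 20 mg/kg (5 mL/kg). Fasted overnight, with food returned after the 4-h bleed. Blood sampled retro-orbitally at 0.5, 1, 4, 8 and 24 h, n = 3 per time point. Plasma separated by centrifugation and frozen at -80 °C. Drug level quantified by LC/MS/MS from analyte peak area.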

half-life, 42 min:
O=C(Nc1ccccc1)N1CCN(c2cccc3[nH]ccc23)CC1

Target: T1, Aspartate aminotransferase, cytoplasmic
Experiment: Inhibition of GOT1 (unknown origin) using aspartate and alpha-ketoglutarate as substrate after 20 mins by MDH1 enzyme-coupled fluorescence assay
Conditions: not given
In short: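 Oxaloacetate from GOT1 (~1 nM) is reduced by MDH1 (0.3 µg/mL final) using NADH (250 µM final). Loss of NADH fluorescence is read at 340/445 nm. Substrates aspartate 4 mM and alpha-ketoglutarate 0.5 mM. Buffer: 100 mM HEPES, 100 mM KCl. Incubated 20 min at 37 °C. Mean of n = 3.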

IC50, 56 µM:
O=C(Nc1ccc(Cl)cc1Cl)N1CCN(c2cccc3[nH]ccc23)CC1

IC50, 25 µM:
COc1ccc(NC(=O)N2CCN(c3cccc4[nH]ccc34)CC2)cc1

IC50, 22 µM:
O=C(Nc1cc(Cl)cc(Cl)c1)N1CCN(c2cccc3[nH]ccc23)CC1

IC50, 52 µM:
O=C(Nc1cccc(Cl)c1)N1CCN(c2cccc3[nH]ccc23)CC1

IC50, 43 µM:
O=C(c1ccccc1)c1ccc(NC(=O)N2CCN(c3cccc4[nH]ccc34)CC2)cc1

IC50, 34 µM:
O=C(NCCc1c[nH]c2ccccc12)Nc1ccccc1-c1ccccc1

IC50, 62 µM:
O=C(NCCc1c[nH]c2ccccc12)Nc1cccc(C(F)(F)F)c1

IC50, 39 µM:
O=C(Nc1cccc(Oc2ccccc2)c1)N1CCN(c2cccc3[nH]ccc23)CC1
O=C(NCCc1c[nH]c2ccccc12)Nc1ccc(C(F)(F)F)cc1

IC50, 64 µM:
Cc1cc(C)cc(NC(=O)N2CCN(c3cccc4[nH]ccc34)CC2)c1

IC50, > 100 µM:
O=C(NCCc1c[nH]c2ccccc12)Nc1ccccc1
O=C(Nc1cccc2cccnc12)N1CCN(c2cccc3[nH]ccc23)CC1
COc1ccc(OC)c(NC(=O)N2CCN(c3cccc4[nH]ccc34)CC2)c1
O=C(NCc1ccc(Cl)cc1)N1CCN(c2cccc3[nH]ccc23)CC1
COc1ccccc1N1CCN(C(=O)Nc2ccccc2)CC1
CC(C)NC(=O)N1CCN(c2cccc3[nH]ccc23)CC1
O=C(NCc1ccccc1)N1CCN(c2cccc3[nH]ccc23)CC1
Cc1ccc(NC(=O)N2CCN(c3cccc4[nH]ccc34)CC2)cc1C
O=C(Nc1ccc(Cc2ccccc2)cc1)N1CCN(c2cccc3[nH]ccc23)CC1
O=C(Nc1cncnc1)N1CCN(c2cccc3[nH]ccc23)CC1
COc1ccc(N2CCN(C(=O)Nc3ccccc3)CC2)cc1
CC(C)CNC(=O)N1CCN(c2cccc3[nH]ccc23)CC1
Cc1cccc(NC(=O)N2CCN(c3cccc4[nH]ccc34)CC2)c1
N#Cc1ccccc1NC(=O)N1CCN(c2cccc3[nH]ccc23)CC1
O=C(Nc1ccccc1)N1CCN(Cc2cncs2)CC1
O=C(Nc1ccc(C(F)(F)F)cc1)N1CCN(c2ccncc2)CC1
COc1cccc(NC(=O)N2CCN(c3cccc4[nH]ccc34)CC2)c1
COc1cc(NC(=O)N2CCN(c3cccc4[nH]ccc34)CC2)cc(OC)c1
CNC(=O)c1cccc(NC(=O)N2CCN(c3cccc4[nH]ccc34)CC2)c1
COc1cccc(OC)c1NC(=O)N1CCN(c2cccc3[nH]ccc23)CC1
COc1cccc(N2CCN(C(=O)Nc3ccccc3)CC2)c1
O=C(Nc1cccc2ncsc12)N1CCN(c2cccc3[nH]ccc23)CC1
O=C(Nc1ccccn1)N1CCN(c2cccc3[nH]ccc23)CC1
COc1ccc(NC(=O)N2CCN(c3cccc4[nH]ccc34)CC2)c(OC)c1
N#Cc1cccc(NC(=O)N2CCN(c3cccc4[nH]ccc34)CC2)c1
O=C(Nc1ccccc1)N1CCN(c2cccc3cnccc23)CC1
O=C(Nc1c(Cl)cccc1Cl)N1CCN(c2cccc3[nH]ccc23)CC1
Cc1ccc2[nH]ccc2c1N1CCN(C(=O)Nc2ccccc2)CC1
O=C(Cc1ccccc1)N1CCN(c2cccc3[nH]ccc23)CC1
O=C(Nc1cccc(Cl)c1Cl)N1CCN(c2cccc3[nH]ccc23)CC1
O=C(Nc1ccncc1)N1CCN(c2cccc3[nH]ccc23)CC1
Cc1cc(N2CCN(C(=O)Nc3ccccc3)CC2)c2cc[nH]c2c1
CNC(=O)c1ccc(NC(=O)N2CCN(c3cccc4[nH]ccc34)CC2)cc1
CC(=O)N1CCN(C(=O)Nc2ccccc2)CC1
O=C(CCC(=O)Nc1c[nH]c2ccccc12)Nc1ccccc1
O=C(Nc1ccccc1)N1CCN(c2ccncc2)CC1
Cc1ccc(NC(=O)N2CCN(c3cccc4[nH]ccc34)CC2)c(C)c1
CC(C)N1CCN(C(=O)Nc2ccccc2)CC1
O=C(OCc1ccccc1)N1CCN(c2cccc3[nH]ccc23)CC1
O=C(Nc1ccccc1)N1CCN(c2cccc3[nH]ncc23)CC1
O=C(Nc1ccccc1Cl)N1CCN(c2cccc3[nH]ccc23)CC1
O=C(Nc1ccc2ncccc2c1)N1CCN(c2cccc3[nH]ccc23)CC1
COc1ccccc1NC(=O)N1CCN(c2cccc3[nH]ccc23)CC1
O=C(c1ccccc1)N1CCN(c2cccc3[nH]ccc23)CC1
Cc1cccc(NC(=O)N2CCN(c3cccc4[nH]ccc34)CC2)c1C
CNC(=O)N1CCN(c2cccc3[nH]ccc23)CC1
CCN1CCN(C(=O)Nc2ccccc2)CC1
O=C(Nc1cc(Cl)ccc1Cl)N1CCN(c2cccc3[nH]ccc23)CC1
CN1CCN(C(=O)Nc2ccccc2)CC1
Cc1ccc(NC(=O)N2CCN(c3cccc4[nH]ccc34)CC2)cc1
Cc1cccc(C)c1NC(=O)N1CCN(c2cccc3[nH]ccc23)CC1
O=C(Nc1ccnnc1)N1CCN(c2cccc3[nH]ccc23)CC1
Cc1ccccc1NC(=O)N1CCN(c2cccc3[nH]ccc23)CC1
COc1ccc(NC(=O)N2CCN(c3cccc4[nH]ccc34)CC2)cc1OC
O=C(Nc1ccncn1)N1CCN(c2cccc3[nH]ccc23)CC1
O=C(Nc1ccccc1)N1CCN(c2ccc(Cl)c3[nH]ccc23)CC1
CS(=O)(=O)N1CCN(C(=O)Nc2ccccc2)CC1
O=C(Nc1ccccc1)N1CCN(c2cccc3ncccc23)CC1
O=C(Nc1ccccc1)N1CCN(c2ccccc2)CC1
O=C(Nc1cccnc1)N1CCN(c2cccc3[nH]ccc23)CC1
COc1c(C)cccc1NC(=O)N1CCN(c2cccc3[nH]ccc23)CC1
O=C(Nc1ccccc1C(F)(F)F)N1CCN(c2cccc3[nH]ccc23)CC1
O=C(CCc1ccccc1)N1CCN(c2cccc3[nH]ccc23)CC1
O=C(Nc1cccc(C(F)(F)F)c1)N1CCN(c2ccncc2)CC1
Cc1ccc(C)c(NC(=O)N2CCN(c3cccc4[nH]ccc34)CC2)c1
O=C(Nc1ccc(Cl)cc1)N1CCN(c2ccncc2)CC1

IC50, 46 µM:
O=C(Nc1ccccc1)N1CCN(c2cc(Cl)cc3[nH]ccc23)CC1

IC50, 36 µM:
O=C(Nc1ccc(OC(F)(F)F)cc1)N1CCN(c2cccc3[nH]ccc23)CC1
O=C(NCCc1c[nH]c2ccccc12)Nc1ccc(Cl)c(Cl)c1
O=C(NCCc1c[nH]c2ccccc12)Nc1ccc(Cl)cc1

IC50, 41 µM:
Cc1ccc(N2CCN(C(=O)Nc3ccccc3)CC2)c2cc[nH]c12

IC50, 28 µM:
O=C(NCCc1c[nH]c2ccccc12)Nc1cccc(Br)c1

IC50, 76 µM:
O=C(Nc1ccc2scnc2c1)N1CCN(c2cccc3[nH]ccc23)CC1

IC50, 32 µM:
O=C(NCCc1c[nH]c2ccccc12)Nc1ccc(Cl)cc1Cl

IC50, 67 µM:
O=C(NCCc1c[nH]c2ccccc12)Nc1ccc(Br)cc1

IC50, 16 µM:
O=C(Nc1ccc(Br)cc1)N1CCN(c2cccc3[nH]ccc23)CC1
CC(=O)c1ccc(NC(=O)N2CCN(c3cccc4[nH]ccc34)CC2)cc1
O=C(Nc1ccc(C(F)(F)F)cc1)N1CCN(c2cccc3[nH]ccc23)CC1

IC50, 14 µM:
O=C(Nc1cccc(C(F)(F)F)c1)N1CCN(c2cccc3[nH]ccc23)CC1

IC50, 8.2 µM:
O=C(Nc1ccc(Cl)cc1)N1CCN(c2cccc3[nH]ccc23)CC1

IC50, 85 µM:
O=C(Nc1ccccc1)N1CCN(c2cccc3[nH]ccc23)CC1

IC50, 63 µM:
O=C(NCCc1c[nH]c2ccccc12)Nc1ccc(OC(F)(F)F)cc1

IC50, 21 µM:
N#Cc1ccc(NC(=O)N2CCN(c3cccc4[nH]ccc34)CC2)cc1

System: Mus musculus
Experiment: AUC (0 to 24 hrs) in CD-1 mouse at 20 mg/kg administered via oral gavage by LC-MS/MS analysis
Assay type: ADME, organism-based
Parameters: time < 24 hr, dose 20 mg/kg, route oral
Conditions: in vivo
In short: as §1

AUC, 11.734 µg·h/mL:
O=C(Nc1ccccc1)N1CCN(c2cccc3[nH]ccc23)CC1

System: not listed separately
Experiment: Cmax in CD-1 mouse at 20 mg/kg administered via oral gavage by LC-MS/MS analysis
Assay type: ADME, organism-based
Parameters: dose 20 mg/kg, route oral
Conditions: in vivo
In short: as §1

Cmax, 4.13 µg/mL:
O=C(Nc1ccccc1)N1CCN(c2cccc3[nH]ccc23)CC1

System: not listed separately
Experiment: Stability in mouse plasma assessed as parent compound remaining after 4 hrs
Assay type: ADME, cell-free
Conditions: read-out: Stability

Remaining at 4 h, > 95%:
O=C(Nc1ccccc1)N1CCN(c2cccc3[nH]ccc23)CC1
